Results from ChEMBL document CHEMBL1140903, “Reactions of functionalized sulfonamides: application to lowering the lipophilicity of cytosolic phospholipase A2alpha inhibitors” (J Med Chem, 2009).
Active and inactive are the calls of the source. No cut-off for these calls is given here.

How the values were obtained:
[1] = biological target: T1, Cytosolic phospholipase A2 (Homo sapiens, UniProt P47712); assay: Inhibition of human cytosolic PLA2alpha by GLU micelle assay
T1 sequence (P47712 whole entry): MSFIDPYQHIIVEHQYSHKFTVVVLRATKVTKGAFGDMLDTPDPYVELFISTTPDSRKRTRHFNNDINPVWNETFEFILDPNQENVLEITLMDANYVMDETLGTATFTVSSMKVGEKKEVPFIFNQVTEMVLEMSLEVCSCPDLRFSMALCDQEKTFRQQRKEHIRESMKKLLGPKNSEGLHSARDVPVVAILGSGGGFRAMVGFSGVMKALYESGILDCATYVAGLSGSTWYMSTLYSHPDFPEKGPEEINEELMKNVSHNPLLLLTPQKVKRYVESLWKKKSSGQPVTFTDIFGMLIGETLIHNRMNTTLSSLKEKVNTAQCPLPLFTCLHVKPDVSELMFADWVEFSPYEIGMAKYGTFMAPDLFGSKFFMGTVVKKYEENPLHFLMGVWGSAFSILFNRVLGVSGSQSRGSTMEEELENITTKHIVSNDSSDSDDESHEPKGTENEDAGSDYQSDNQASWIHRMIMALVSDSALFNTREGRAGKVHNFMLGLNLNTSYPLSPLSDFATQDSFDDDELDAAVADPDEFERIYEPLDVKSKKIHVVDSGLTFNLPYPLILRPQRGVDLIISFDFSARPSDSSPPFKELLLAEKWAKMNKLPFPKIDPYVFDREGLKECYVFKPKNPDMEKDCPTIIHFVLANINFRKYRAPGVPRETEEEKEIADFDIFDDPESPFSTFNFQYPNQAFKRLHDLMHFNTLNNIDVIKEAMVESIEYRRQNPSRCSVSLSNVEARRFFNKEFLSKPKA
Summary of the method: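 Purified human cPLA2α with the substrate 7-hydroxycoumarinyl-γ-linolenate (GLU), presented in micelles containing a high concentration of detergent and lipid. IC50 is taken from at least two runs, each run the mean of duplicate assays.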

MC9 [2] = assay: Inhibition of arachidonic acid-induced PGF2-alpha release in mouse MC9 cells at 1.0 uM
Blood [3] = assay: Inhibition of A23187-induced TBX2 release in Sprague-Dawley rat whole blood; format: functional, tissue-based
Summary of the method: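 Rat whole blood is stimulated with calcium ionophore A23187, and thromboxane B2 is the read-out (cPLA2α- and COX-1-dependent). IC50 is taken from at least two runs, each run the mean of triplicate assays.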

MC9 [4] = assay: Inhibition of IgE-specific antigen-induced PGF2-alpha release in mouse MC9 cells at 0.037 uM
MC9 [5] = assay: Inhibition of IgE-specific antigen-induced LBT4 release in mouse MC9 cells at 0.037 uM
Rattus norvegicus [6] = assay: Antiinflammatory activity against carrageenan-induced paw edema in Sprague-Dawley rat at 15 mg/kg, iv; format: functional
Summary of the method: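 Rat carrageenan paw edema after iv dosing in 50/50 PEG/DMSO, with paw swelling assessed 3 h after dosing. Groups of 10 animals; naproxen was used to define maximal % inhibition.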

MC9 [7] = assay: Inhibition of IgE-specific antigen-induced PGF2alpha release in mouse MC9 cells at 0.11 uM
Rattus norvegicus [8] = assay: Plasma concentration in carrageenan-induced paw edema Sprague-Dawley rat model at 15 mg/kg, iv; format: ADME, organism-based; parameters: dose 15 mg/kg, route intravenous; details: in vivo
Summary of the method: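 Plasma concentration is measured in end-bleed samples taken 3 h after iv dosing in 50/50 PEG/DMSO in the carrageenan paw edema model. Values are means from five animals.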

MC9 [9] = assay: Inhibition of IgE-specific antigen-induced LBT4 release in mouse MC9 cells at 0.11 uM
MC9 [10] = assay: Inhibition of arachidonic acid-induced PGF2-alpha release in mouse MC9 cells
MC9 [11] = assay: Inhibition of IgE-specific antigen-induced LBT4 release in mouse MC9 cells at […]
MC9 [12] = assay: Inhibition of IgE-specific antigen-induced PGF2-alpha release in mouse MC9 cells
MC9 [13] = assay: Inhibition of IgE-specific antigen-induced LBT4 release in mouse MC9 cells at […]; remark: listed apart in the source
MC9 [14] = assay: Inhibition of IgE-specific antigen-induced PGF2alpha release in mouse MC9 cells at […]
MC9 [15] = assay: Inhibition of IgE-specific antigen-induced PGF2-alpha release in mouse MC9 cells at 1.0 uM
MC9 [16] = assay: Inhibition of IgE-specific antigen-induced LBT4 release in mouse MC9 cells at 1.0 uM
Blood [17] = assay: Inhibition of A23187-induced TBX2 release in human whole blood at 10 uM; format: functional
MC9 [18] = assay: Inhibition of IgE-specific antigen-induced PGF2alpha release in rat MC9 cells at 0.20 uM; details: Mus musculus, MC9, read-out: INH
Rattus norvegicus [19] = assay: Antiinflammatory activity against carrageenan-induced paw edema in Sprague-Dawley rat at 10 mg/kg, iv; details: read-out: INH
MC9 [20] = assay: cells; details: Mus musculus, MC9, read-out: INH
MC9 [21] = assay: Inhibition of IgE-specific antigen-induced LBT4 release in mouse MC9 cells at 0.5 uM
MC9 [22] = assay: Inhibition of IgE-specific antigen-induced PGF2alpha release in mouse MC9 cells at 0.5 uM
MC9 [23] = assay: Inhibition of arachidonic acid-induced PGF2-alpha release in mouse MC9 cells at 0.5 uM
MC9 [24] = assay: Inhibition of arachidonic acid-induced PGF2-alpha release in rat MC9 cells at 0.0005 uM; format: functional; details: Mus musculus
MC9 [25] = assay: Inhibition of IgE-specific antigen-induced PGF2-alpha release in rat MC9 cells at 0.0005 uM; format: functional; details: Mus musculus
MC9 [26] = assay: Inhibition of IgE-specific antigen-induced PGF2-alpha release in mouse MC9 cells at 0.40 uM
MC9 [27] = assay: Inhibition of arachidonic acid-induced PGF2alpha release in mouse MC9 cells at 0.30 uM
Rattus norvegicus [28] = assay: Plasma concentration in carrageenan-induced paw edema Sprague-Dawley rat model at 15 mg/kg, iv; details: in vivo
Blood [29] = assay: Inhibition of A23187-induced TBX2 release in human whole blood; format: functional, tissue-based
Summary of the method: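 Human whole blood is stimulated with calcium ionophore A23187 at a higher concentration than in the rat whole blood assay. Thromboxane production is the read-out.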

MC9 [30] = assay: Inhibition of IgE-specific antigen-induced LBT4 release in mouse MC9 cells at 0.333 uM

Row | IC50 [1] | IC50 (Blood [3]) | SMILES | inhibition at 1 µM (MC9 [2]) | inhibition at 0.11 µM (MC9 [7]) | inhibition at 0.11 µM (MC9 [9]) | also measured
1 | 240 nM | 140 nM | O=C(O)c1ccc(OCCc2c(CCNS(=O)(=O)CSc3ccc(Cl)c(Cl)c3)n(C(c3ccccc3)c3ccccc3)c3ccc(Cl)cc23)cc1 | 33% | – | – | inhibition at 0.037 µM (MC9 [4]): 48%; inhibition at 0.037 µM (MC9 [5]): 64%
2 | 130 nM | 74 nM | CC1CCC(C)N1CCS(=O)(=O)NCCc1c(CCOc2ccc(C(=O)O)cc2)c2cc(Cl)ccc2n1C(c1ccccc1)c1ccccc1 (stereo unspecified) | -2% | 69% | 80% | inhibition in vivo at 15 mg/kg (Rattus norvegicus [6]): 37%; concentration (Rattus norvegicus [8]): 232 nM
3 | – | 180 nM | O=C(O)c1ccc(OCCc2c(CCNS(=O)(=O)CCN3CCSCC3)n(C(c3ccccc3)c3ccccc3)c3ccc(Cl)cc23)cc1 | 6% | 66% | 76% | inhibition in vivo at 15 mg/kg (Rattus norvegicus [6]): 27.9%; concentration (Rattus norvegicus [8]): 270 nM
4 | – | – | CC(c1cc2ccccc2s1)N(O)C(N)=O (stereo unspecified) [ZILEUTON] | – | – | – | Activity (MC9 [10]): inactive; inhibition at 0.55 µM at […] (MC9 [11]): 50%; Activity (MC9 [12]): inactive
5 | 180 nM | 560 nM | O=C(O)c1ccc(OCCc2c(CCNS(=O)(=O)C[S+]([O-])c3ccc(Cl)c(Cl)c3)n(C(c3ccccc3)c3ccccc3)c3ccc(Cl)cc23)cc1 (stereo unspecified) | 1.4% | 45% | 55% | –
6 | 350 nM | 3200 nM | NC(=O)C1CCCN1CCS(=O)(=O)NCCc1c(CCOc2ccc(C(=O)O)cc2)c2cc(Cl)ccc2n1C(c1ccccc1)c1ccccc1 (single isomer, unassigned) | 8% | – | – | inhibition at 0.33 µM at […] (MC9 [13]): 41%; inhibition at 0.33 µM at […] (MC9 [14]): 41%
7 | 470 nM | 5600 nM | O=C(O)c1ccc(OCCc2c(CCNS(=O)(=O)CCn3cnnn3)n(C(c3ccccc3)c3ccccc3)c3ccc(Cl)cc23)cc1 | -5% | – | – | inhibition at 1 µM (MC9 [15]): 19%; inhibition at 1 µM (MC9 [16]): 59%; inhibition at 10 µM (Blood [17]): < 25%
8 | 140 nM | 30 nM | O=C(O)c1ccc(OCCc2c(CCNS(=O)(=O)CSc3ccc(F)cc3F)n(C(c3ccccc3)c3ccccc3)c3ccc(Cl)cc23)cc1 | 47% | – | – | inhibition at 0.037 µM (MC9 [4]): 77%; inhibition at 0.037 µM (MC9 [5]): 94%
9 | – | – | COc1ccc2cc([C@H](C)C(=O)O)ccc2c1 [NAPROXEN] | – | – | – | inhibition at 0.2 µM (MC9 [18]): 50%; inhibition in vivo at 10 mg/kg (Rattus norvegicus [19]): 50%; inhibition at […] (MC9 [20]): 50%
10 | 150 nM | 480 nM | CS(=O)(=O)CS(=O)(=O)NCCc1c(CCOc2ccc(C(=O)O)cc2)c2cc(Cl)ccc2n1C(c1ccccc1)c1ccccc1 | – | – | – | inhibition at 0.5 µM (MC9 [21]): 100%; inhibition at 0.5 µM (MC9 [22]): 100%; inhibition at 0.5 µM (MC9 [23]): -47%
11 | – | – | Cc1ccc(-c2cc(C(F)(F)F)nn2-c2ccc(S(N)(=O)=O)cc2)cc1 [CELECOXIB] | – | – | – | inhibition at 0.0005 µM (MC9 [24]): 79%; inhibition at 0.0005 µM (MC9 [25]): 79%; inhibition at 0.4 µM (MC9 [26]): 50%; inhibition at 0.3 µM (MC9 [27]): 50%
12 | 40 nM | 70 nM | O=C(O)c1ccc(CCCc2c(CCNS(=O)(=O)Cc3ccc(Cl)c(Cl)c3)n(C(c3ccccc3)c3ccccc3)c3ccc(Cl)cc23)cc1 [EFIPLADIB] | – | – | – | concentration (Rattus norvegicus [28]): 5300 nM; inhibition in vivo at 15 mg/kg (Rattus norvegicus [6]): 51%
13 | 200 nM | 140 nM | O=C(O)c1ccc(CCCc2c(CCNS(=O)(=O)CCN3CCOCC3)n(C(c3ccccc3)c3ccccc3)c3ccc(Cl)cc23)cc1 | 9% | 71% | 69% | inhibition in vivo at 15 mg/kg (Rattus norvegicus [6]): 23.5%; concentration (Rattus norvegicus [8]): 163 nM
14 | 380 nM | 450 nM | O=C(O)c1ccc(OCCc2c(CCNS(=O)(=O)CCn3ncnn3)n(C(c3ccccc3)c3ccccc3)c3ccc(Cl)cc23)cc1 | 4% | – | – | IC50 (Blood [29]): 2000 nM; inhibition at 0.33 µM at […] (MC9 [14]): 71%; inhibition at 0.333 µM (MC9 [30]): 80%
15 | 270 nM | 150 nM | CN(C)CC1CCCCN1CCS(=O)(=O)NCCc1c(CCOc2ccc(C(=O)O)cc2)c2cc(Cl)ccc2n1C(c1ccccc1)c1ccccc1 (stereo unspecified) | 13% | 56% | 62% | –
16 | 450 nM | 160 nM | Cc1cc(C)n(CCS(=O)(=O)NCCc2c(CCOc3ccc(C(=O)O)cc3)c3cc(Cl)ccc3n2C(c2ccccc2)c2ccccc2)n1 | 5% | 83% | 89% | –
17 | 120 nM | 57 nM | CC1CCCCN1CCS(=O)(=O)NCCc1c(CCOc2ccc(C(=O)O)cc2)c2cc(Cl)ccc2n1C(c1ccccc1)c1ccccc1 (stereo unspecified) | 14% | – | – | inhibition at 0.037 µM (MC9 [4]): 45%; inhibition at 0.037 µM (MC9 [5]): 62%
